Measurements from ChEMBL document CHEMBL2086325, “Suppression of autoimmune arthritis by Celastrus-derived Celastrol through modulation of pro-inflammatory chemokines” (Bioorg Med Chem, 2012).
Calls of active or inactive are those of the source. The rule behind the calls is not given here.

Assays:
[1] = tested on: Rattus norvegicus; experiment: Antiarthritic effect in Lewis rat adjuvant-induced arthritis model serum assessed as reduction in RANTES production at 200 ug, ip starting from arthritis onset and continued uninterrupted until study end by cytokine multiplex assay; assay type: functional, organism-based
How it was run: (§1)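 Arthritic Lewis rats (Mtb 1.5 mg s.c. in mineral oil) were given 200 μg/rat i.p. daily from onset until the day before harvest; controls received DMSO/PBS vehicle. On d 18, blood was taken by cardiac puncture after euthanasia and serum stored at −80 °C. Serum pooled from 4 rats was assayed in triplicate by multiplex.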

[2] = tested on: Rattus norvegicus; experiment: Antiarthritic effect in Lewis rat adjuvant-induced arthritis model serum assessed as reduction in IL6 production at 200 ug, ip starting from arthritis onset and continued uninterrupted until study end by cytokine multiplex assay; assay type: functional, organism-based; how it was run: as §1
[3] = tested on: Rattus norvegicus; experiment: (§2) Antiarthritic effect in Lewis rat adjuvant-induced arthritis model spleen adherent cells restimulated with sonicated Mtb post isolation assessed as reduction in MCP1 production at 200 ug, ip starting from arthritis onset and continued uninterrupted until study end by cytokine multiplex assay; assay type: functional, organism-based
How it was run: (§3)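 Mtb-immunized male Lewis rats were dosed 200 μg/rat i.p. daily from arthritis onset (vehicle: 1.2% DMSO/PBS). Spleen adherent cells were prepared on d 18, plated at 1.5 × 10^6/well in 2% FBS medium and restimulated with sonicated Mtb (10 μg/ml) for 24 h. Supernatant chemokines and cytokines were measured by Luminex multiplex. Mean ± SD of triplicates from 4–5 rats.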

[4] = tested on: Rattus norvegicus; experiment: as §2, with “synovial infiltrating” for “spleen adherent”, “IL-1beta” for “MCP1”; assay type: functional, organism-based
How it was run: (§4)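 Male Lewis rats were immunized s.c. with heat-killed Mtb H37Ra (1.5 mg/rat) in mineral oil. From arthritis onset they received 200 μg/rat i.p. daily (DMSO stock diluted in PBS); controls got 1.2% DMSO in PBS. On d 18, draining lymph node or synovial-infiltrating cells were cultured at 1.5 × 10^6/well in 2% FBS medium ± sonicated Mtb (10 μg/ml) for 24 h. Supernatants were analysed by multiplex.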

[5] = species: Rattus norvegicus; experiment: Antiarthritic effect in sonicated Mtb-stimulated spleen adherent cells isolated from Lewis rat adjuvant-induced arthritis model assessed as reduction in MIP-1alpha production pre-incubated with compound for 30 mins before stimulation with sonicated-Mtb for 48 hrs by multiplex assay; assay type: functional, tissue-based
[6] = tested on: Rattus norvegicus; experiment: Antiarthritic effect in Lewis rat adjuvant-induced arthritis model spleen adherent cells restimulated with sonicated Mtb post isolation assessed as reduction in CCR2 expression at 200 ug, ip starting from arthritis onset and continued uninterrupted until study end by qPCR; assay type: functional, organism-based
How it was run: (§5)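 From onset of Mtb-induced arthritis, rats received 200 μg/rat i.p. daily or vehicle. Spleen adherent cells harvested on d 18 (1.5–2.0 × 10^6 cells/well) were cultured in medium or with sonicated Mtb (10 μg/ml) for 24 h. Receptor mRNA was quantified by qPCR after TRIzol RNA isolation and cDNA synthesis, normalized to HGPRT and reported as relative message.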

[7] = species: Rattus norvegicus; experiment: Antiarthritic effect in sonicated Mtb-stimulated spleen adherent cells isolated from Lewis rat adjuvant-induced arthritis model assessed as reduction in IL6 production pre-incubated with compound for 30 mins before stimulation with sonicated-Mtb for 48 hrs by multiplex assay; assay type: functional, tissue-based
[8] = tested on: Rattus norvegicus; experiment: Antiarthritic effect in Lewis rat adjuvant-induced arthritis model lymph node cells restimulated with sonicated Mtb post isolation assessed as reduction in GRO/KC production at 200 ug, ip starting from arthritis onset and continued uninterrupted until study end by cytokine multiplex assay; assay type: functional, organism-based; how it was run: as §4
[9] = tested on: Rattus norvegicus; experiment: Antiarthritic effect in Lewis rat adjuvant-induced arthritis model lymph node cells restimulated with sonicated Mtb post isolation assessed as reduction in IL6 production at 200 ug, ip starting from arthritis onset and continued uninterrupted until study end by cytokine multiplex assay; assay type: functional, organism-based; how it was run: as §4
[10] = tested on: Rattus norvegicus; experiment: Antiarthritic effect in Lewis rat adjuvant-induced arthritis model spleen adherent cells restimulated with sonicated Mtb post isolation assessed as reduction in TNFalpha production at 200 ug, ip starting from arthritis onset and continued uninterrupted until study end by cytokine multiplex assay; assay type: functional, organism-based; how it was run: as §3
[11] = tested on: Rattus norvegicus; experiment: Antiarthritic effect in Lewis rat adjuvant-induced arthritis model lymph node cells restimulated with sonicated Mtb post isolation assessed as reduction in RANTES production at 200 ug, ip starting from arthritis onset and continued uninterrupted until study end by cytokine multiplex assay; assay type: functional, organism-based; how it was run: as §4
[12] = species: Rattus norvegicus; experiment: Antiarthritic effect in IL-1beta-stimulatedspleen adherent cells isolated from Lewis rat adjuvant-induced arthritis model assessed as reduction in TNFalpha production pre-incubated with compound for 30 mins before stimulation with IL-1beta for 48 hrs by multiplex assay; assay type: functional, tissue-based; details: Spleen
[13] = species: Rattus norvegicus; experiment: Antiarthritic effect in sonicated Mtb-stimulated spleen adherent cells isolated from Lewis rat adjuvant-induced arthritis model assessed as reduction in TNFalpha production pre-incubated with compound for 30 mins before stimulation with sonicated-Mtb for 48 hrs by multiplex assay; assay type: functional, tissue-based
[14] = tested on: Rattus norvegicus; experiment: Antiarthritic effect in Lewis rat adjuvant-induced arthritis model spleen adherent cells restimulated with sonicated Mtb post isolation assessed as reduction in CCR6 expression at 200 ug, ip starting from arthritis onset and continued uninterrupted until study end by qPCR; assay type: functional, organism-based; how it was run: as §5
[15] = tested on: Rattus norvegicus; experiment: Antiarthritic effect in Lewis rat adjuvant-induced arthritis model synovial infiltrating cells restimulated with sonicated Mtb post isolation assessed as reduction in MCP1 production at 200 ug, ip starting from arthritis onset and continued uninterrupted until study end by cytokine multiplex assay; assay type: functional, organism-based; how it was run: as §4
[16] = species: Rattus norvegicus; experiment: Antiarthritic effect in IL-1beta-stimulatedspleen adherent cells isolated from Lewis rat adjuvant-induced arthritis model assessed as reduction in IL6 production pre-incubated with compound for 30 mins before stimulation with IL-1beta for 48 hrs by multiplex assay; assay type: functional, tissue-based; details: Spleen
[17] = species: Rattus norvegicus; experiment: Increase in CCR1 protein surface expression in sonicated Mtb-stimulated spleen adherent cells isolated from Lewis rat adjuvant-induced arthritis model pre-incubated with 0.1 to 0.3 uM compound before stimulation with sonicated Mtb for 24 hrs by flow cytometry; assay type: functional, tissue-based
How it was run: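 Spleen adherent cells from arthritic rats were stimulated 24 h with sonicated Mtb in vitro, with or without compound. Cells were detached with TrypLE for 10 min, washed, and surface-stained 30 min with anti-CD11b/c PerCP-eFluor 710 and cross-reactive anti-human CCR1 Alexa Fluor 647. Cells were fixed in 1% formaldehyde and analysed by flow cytometry, with IgG2a/IgG2b isotype controls.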

[18] = tested on: Rattus norvegicus; experiment: Antiarthritic effect in Lewis rat adjuvant-induced arthritis model spleen adherent cells restimulated with sonicated Mtb post isolation assessed as reduction in CXCR4 expression at 200 ug, ip starting from arthritis onset and continued uninterrupted until study end by qPCR; assay type: functional, organism-based; how it was run: as §5
[19] = tested on: Rattus norvegicus; experiment: Antiarthritic effect in Lewis rat adjuvant-induced arthritis model spleen adherent cells restimulated with sonicated Mtb post isolation assessed as reduction in IL6 production at 200 ug, ip starting from arthritis onset and continued uninterrupted until study end by cytokine multiplex assay; assay type: functional, organism-based; how it was run: as §3
[20] = tested on: Rattus norvegicus; experiment: Antiarthritic effect in Lewis rat adjuvant-induced arthritis model lymph node cells restimulated with sonicated Mtb post isolation assessed as reduction in IL-1beta production at 200 ug, ip starting from arthritis onset and continued uninterrupted until study end by cytokine multiplex assay; assay type: functional, organism-based; how it was run: as §4
[21] = tested on: Rattus norvegicus; experiment: Toxicity in Lewis rat adjuvant-induced arthritis model serum assessed as increase in MCP1 production at 200 ug, ip starting from arthritis onset and continued uninterrupted until study end by cytokine multiplex assay; assay type: organism-based; details: in vivo; how it was run: as §1
[22] = tested on: Rattus norvegicus; experiment: Antiarthritic effect in Lewis rat adjuvant-induced arthritis model lymph node cells restimulated with sonicated Mtb post isolation assessed as reduction in MIP-1alpha production at 200 ug, ip starting from arthritis onset and continued uninterrupted until study end by cytokine multiplex assay; assay type: functional, organism-based; how it was run: as §4

Compound: CC1=C(O)C(=O)C=C2C1=CC=C1[C@@]2(C)CC[C@@]2(C)[C@@H]3C[C@](C)(C(=O)O)CC[C@]3(C)CC[C@]12C [CELASTROL]
- Activity [1]: Active
- Activity [2]: inactive
- Activity [3]: Active
- Activity [4]: inactive
- Activity [5]: Dose-dependent effect
- Activity [6]: Active
- Activity [7]: Dose-dependent effect
- Activity [8]: inactive
- Activity [9]: inactive
- Activity [10]: Active
- Activity [11]: inactive
- Activity [12]: Dose-dependent effect
- Activity [13]: Dose-dependent effect
- Activity [14]: Active
- Activity [15]: inactive
- Activity [16]: Dose-dependent effect
- Activity [17]: Active
- Activity [18]: Active
- Activity [19]: inactive
- Activity [20]: inactive
- Activity [21]: Toxic
- Activity [22]: inactive
